Experiments:
Set-up in all cases: dose 5 mg/kg, dosed compound name [14C]CS-1036, route oral
Settings in all cases: in vivo
[1] = test system: Lung; test: Drug uptake in albino F344/DuCrlCrlj rat lung assessed as ng equivalent of CS-1036 at 5 mg/kg, po after 24 hrs by liquid scintillation counting; format: ADME, organism-based
[2] = Drug uptake in albino F344/DuCrlCrlj rat testis assessed as ng equivalent of CS-1036 at 5 mg/kg, po after 4 hrs by liquid scintillation counting; format: ADME, organism-based
[3] = Drug uptake in albino F344/DuCrlCrlj rat thyroid gland assessed as ng equivalent of CS-1036 at 5 mg/kg, po after 4 hrs by liquid scintillation counting; format: ADME, organism-based
[4] = Drug uptake in albino F344/DuCrlCrlj rat thyroid gland assessed as ng equivalent of CS-1036 at 5 mg/kg, po after 72 hrs by liquid scintillation counting; format: ADME, organism-based
[5] = Drug uptake in albino F344/DuCrlCrlj rat trachea assessed as ng equivalent of CS-1036 at 5 mg/kg, po after 4 hrs by liquid scintillation counting; format: ADME, organism-based
[6] = test system: Small intestine; test: Drug uptake in albino F344/DuCrlCrlj rat small intestine at 5 mg/kg, po after 72 hrs by liquid scintillation counting; format: ADME, organism-based
[7] = Drug uptake in albino F344/DuCrlCrlj rat fat assessed as ng equivalent of CS-1036 at 5 mg/kg, po after 8 hrs by liquid scintillation counting; format: ADME, organism-based, Adipose tissue
Summary of the method: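 Male F344/DuCrlCrlj rats (bought at 7 weeks, acclimatized 5–6 days; 159–167 g; n = 3 per time point) received a single oral dose of [14C]CS-1036 at 5 mg/kg. White adipose tissue was collected after abdominal aortic bleeding at 1, 4, 8, 24, 72, 168 or 336 h. Samples were counted by LSC with external-standard efficiency correction. Results were converted to ng equivalents per g from specific activity and sample weight.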

[8] = test system: Large intestine; test: Drug uptake in albino F344/DuCrlCrlj rat large intestine at 5 mg/kg, po after 72 hrs by liquid scintillation counting; format: ADME, organism-based
[9] = Drug uptake in albino F344/DuCrlCrlj rat mandibular gland assessed as ng equivalent of CS-1036 at 5 mg/kg, po after 24 hrs by liquid scintillation counting; format: ADME, organism-based
[10] = test system: Thymus; test: Drug uptake in albino F344/DuCrlCrlj rat thymus at 5 mg/kg, po after 72 hrs by liquid scintillation counting; format: ADME, organism-based
[11] = Drug uptake in albino F344/DuCrlCrlj rat mandibular gland assessed as ng equivalent of CS-1036 at 5 mg/kg, po after 8 hrs by liquid scintillation counting; format: ADME, organism-based
[12] = test system: Pancreas; test: Drug uptake in albino F344/DuCrlCrlj rat pancreas at 5 mg/kg, po after 72 hrs by liquid scintillation counting; format: ADME, organism-based
[13] = test system: Thymus; test: Drug uptake in albino F344/DuCrlCrlj rat thymus at 5 mg/kg, po after 336 hrs by liquid scintillation counting; format: ADME, organism-based
[14] = Drug uptake in albino F344/DuCrlCrlj rat thyroid gland assessed as ng equivalent of CS-1036 at 5 mg/kg, po after 8 hrs by liquid scintillation counting; format: ADME, organism-based
[15] = test system: Thymus; test: Drug uptake in albino F344/DuCrlCrlj rat thymus assessed as ng equivalent of CS-1036 at 5 mg/kg, po after 4 hrs by liquid scintillation counting; format: ADME, organism-based
[16] = test system: Aorta; test: Drug uptake in albino F344/DuCrlCrlj rat aorta at 5 mg/kg, po after 336 hrs by liquid scintillation counting; format: ADME, organism-based
[17] = test system: Zone of skin; test: Drug uptake in albino F344/DuCrlCrlj rat skin assessed as ng equivalent of CS-1036 at 5 mg/kg, po after 72 hrs by liquid scintillation counting; format: ADME, organism-based
[18] = test system: Blood; test: Drug uptake in albino F344/DuCrlCrlj rat blood at 5 mg/kg, po after 8 hrs by liquid scintillation counting; format: ADME, organism-based
Summary of the method: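 Male rats (159–167 g; n = 3) received a single oral dose of [14C]CS-1036 at 5 mg/kg. Blood was drawn from the abdominal aorta at 1, 4, 8, 24, 72, 168 and 336 h. Radioactivity was counted by LSC with external-standard efficiency correction. Results are expressed as ng equivalent/ml from the specific activity and sample volume; mean + S.D.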

[19] = test system: Cerebellum; test: Drug uptake in albino F344/DuCrlCrlj rat cerebellum at 5 mg/kg, po after 4 hrs by liquid scintillation counting; format: ADME, organism-based
[20] = test system: Liver; test: Drug uptake in albino F344/DuCrlCrlj rat liver assessed as ng equivalent of CS-1036 at 5 mg/kg, po after 336 hrs by liquid scintillation counting; format: ADME, organism-based
[21] = test system: Spleen; test: Drug uptake in albino F344/DuCrlCrlj rat spleen assessed as ng equivalent of CS-1036 at 5 mg/kg, po after 336 hrs by liquid scintillation counting; format: ADME, organism-based
[22] = test system: Harderian gland; test: Drug uptake in albino F344/DuCrlCrlj rat harderian gland at 5 mg/kg, po after 72 hrs by liquid scintillation counting; format: ADME, organism-based
[23] = test system: Liver; test: Drug uptake in albino F344/DuCrlCrlj rat liver assessed as ng equivalent of CS-1036 at 5 mg/kg, po after 8 hrs by liquid scintillation counting; format: ADME, organism-based
[24] = test system: Liver; test: Drug uptake in albino F344/DuCrlCrlj rat liver at 5 mg/kg, po after 24 hrs by liquid scintillation counting; format: ADME, organism-based
[25] = test system: Harderian gland; test: Drug uptake in albino F344/DuCrlCrlj rat harderian gland at 5 mg/kg, po after 168 hrs by liquid scintillation counting; format: ADME, organism-based
[26] = Drug uptake in albino F344/DuCrlCrlj rat skeletal muscle at 5 mg/kg, po after 8 hrs by liquid scintillation counting; format: ADME, organism-based, Muscle tissue
[27] = test system: Spleen; test: Drug uptake in albino F344/DuCrlCrlj rat spleen assessed as ng equivalent of CS-1036 at 5 mg/kg, po after 24 hrs by liquid scintillation counting; format: ADME, organism-based
[28] = Drug uptake in albino F344/DuCrlCrlj rat bone marrow at 5 mg/kg, po after 8 hrs by liquid scintillation counting; format: ADME, organism-based
[29] = Drug uptake in albino F344/DuCrlCrlj rat eyeball assessed as ng equivalent of CS-1036 at 5 mg/kg, po after 8 hrs by liquid scintillation counting; format: ADME, organism-based
[30] = Drug uptake in albino F344/DuCrlCrlj rat bone marrow at 5 mg/kg, po after 168 hrs by liquid scintillation counting; format: ADME, organism-based
[31] = test system: Harderian gland; test: Drug uptake in albino F344/DuCrlCrlj rat harderian gland assessed as ng equivalent of CS-1036 at 5 mg/kg, po after 24 hrs by liquid scintillation counting; format: ADME, organism-based
[32] = test system: Liver; test: Drug uptake in albino F344/DuCrlCrlj rat liver assessed as ng equivalent of CS-1036 at 5 mg/kg, po after 4 hrs by liquid scintillation counting; format: ADME, organism-based
[33] = test system: Blood; test: Drug uptake in albino F344/DuCrlCrlj rat blood assessed as ng equivalent of CS-1036 at 5 mg/kg, po after 168 hrs by liquid scintillation counting; format: ADME, organism-based
Summary of the method: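 Male F344/DuCrlCrlj rats (159–167 g; n = 3 per time point) received a single oral dose of [14C]CS-1036 at 5 mg/kg. Blood was taken from the abdominal aorta at 1, 4, 8, 24, 72, 168 and 336 h. Radioactivity was counted by LSC with external-standard efficiency correction. Results were converted to ng equivalent of CS-1036/ml using specific activity and sample volume, and reported as mean + S.D.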

Work on `C[C@H]1O[C@@H](O[C@H]2[C@H](O)[C@@H](O)[C@@H](O[14C@H]3[14C@H](O)[14CH2]N[14C@@H]3[14CH2]O)O[C@@H]2CO)[C@H](O)[C@@H](O)[C@@H]1O` yielded a Radiolabel recovery [1] of 12.8 ngequiv/g, a Radiolabel recovery [2] of 5.3 ngequiv/g and a Radiolabel recovery [3] of 21.4 ngequiv/g. It also gave a Radiolabel recovery [4] of 42.7 ngequiv/g, a Radiolabel recovery [5] of 10.4 ngequiv/g and a Radiolabel recovery [6] of 41.3 ngequiv/g. For the same molecule, the Radiolabel recovery [7] was 4.6 ngequiv/g, the Radiolabel recovery [8] was 65.1 ngequiv/g and the Radiolabel recovery [9] was 9 ngequiv/g. The Radiolabel recovery [10] was 48.3 ngequiv/g, the Radiolabel recovery [11] was 24 ngequiv/g and the Radiolabel recovery [12] was 186 ngequiv/g. For the same molecule, the Radiolabel recovery [13] was 5.1 ngequiv/g, the Radiolabel recovery [14] was 57.2 ngequiv/g and the Radiolabel recovery [15] was 2.8 ngequiv/g. It also gave a Radiolabel recovery [16] of 11 ngequiv/g, a Radiolabel recovery [17] of 48.7 ngequiv/g and a Radiolabel recovery [18] of 22.1 ngequiv/ml. It also gave a Radiolabel recovery [19] of 11.2 ngequiv/g, a Radiolabel recovery [20] of 2.66 ngequiv/g and a Radiolabel recovery [21] of 2.83 ngequiv/g. It also gave a Radiolabel recovery [22] of 119 ngequiv/g, a Radiolabel recovery [23] of 116 ngequiv/g and a Radiolabel recovery [24] of 266 ngequiv/g. It also gave a Radiolabel recovery [25] of 17.1 ngequiv/g, a Radiolabel recovery [26] of 32.2 ngequiv/g and a Radiolabel recovery [27] of 10.4 ngequiv/g. It also gave a Radiolabel recovery [28] of 75 ngequiv/g, a Radiolabel recovery [29] of 18.9 ngequiv/g and a Radiolabel recovery [30] of 47 ngequiv/g. The Radiolabel recovery [31] was 88 ngequiv/g, the Radiolabel recovery [32] was 93 ngequiv/g and the Radiolabel recovery [33] was 3.52 ngequiv/ml.
